Test results reported in ChEMBL document CHEMBL5108039, “Piperazine tethered bergenin heterocyclic hybrids: design, synthesis, anticancer activity, and molecular docking studies” (RSC Med Chem, 2022).

Experiments:
HCT-15 = assay: Cytotoxicity against human HCT-15 cells assessed as cell growth inhibition; type: functional, cell-based
Procedure, shortened: (§1)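 Compounds were dissolved in sterile DMSO as 10 mg ml−1 stocks and tested for in vitro growth inhibition of human cancer cell lines. Doxorubicin was the standard drug and DMSO (0.01%) the vehicle control. IC50 values are reported as means.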

CAL-27 [1] = assay: Cytotoxicity against human CAL-27 cells assessed as cell growth inhibition; type: functional, cell-based; procedure, shortened: as §1
SCC-9 [2] = assay: Cytotoxicity against human SCC-9 cells assessed as cell growth inhibition; type: functional, cell-based; procedure, shortened: as §1
A549 = assay: Cytotoxicity against human A549 cells assessed as cell growth inhibition; type: functional, cell-based
Procedure, shortened: (§2)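 Compounds were dissolved in sterile DMSO as 10 mg ml−1 stocks and tested in vitro for cytotoxicity in a cell-line panel, with DMSO (0.01%) as vehicle control and doxorubicin as standard. Mean IC50 values were reported, and the normal lung epithelial cells were tested up to 100 μM.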

MCF7 = assay: Cytotoxicity against human MCF7 cells assessed as cell growth inhibition; type: functional, cell-based; procedure, shortened: as §1
[3] = Cytotoxicity against human BEAS-2B cells assessed as cell growth inhibition; type: toxicity, cell-based; procedure, shortened: as §2
CAL-27 [4] = assay: Cell cycle arrest in human CAL-27 cells assessed as accumulation at G0/G1 phase at 31.5 uM incubated for 24 hrs by flow cytometry (reference value: 77.6 %); type: functional
CAL-27 [5] = assay: Cell cycle arrest in human CAL-27 cells assessed as accumulation at G0/G1 phase at 63 uM incubated for 24 hrs by flow cytometry (reference value: 77.6 %); type: functional
CAL-27 [6] = assay: Cell cycle arrest in human CAL-27 cells assessed as accumulation at S phase at 31.5 uM incubated for 24 hrs by flow cytometry (reference value: 3.6 %); type: functional
CAL-27 [7] = assay: Cell cycle arrest in human CAL-27 cells assessed as accumulation at S phase at 63 uM incubated for 24 hrs by flow cytometry (reference value: 3.6 %); type: functional
CAL-27 [8] = assay: Cell cycle arrest in human CAL-27 cells assessed as accumulation at G2/M phase at 31.5 uM incubated for 24 hrs by flow cytometry (reference value: 11.9 %); type: functional
CAL-27 [9] = assay: Cell cycle arrest in human CAL-27 cells assessed as accumulation at G2/M phase at 63 uM incubated for 24 hrs by flow cytometry (reference value: 11.9 %); type: functional
SCC-9 [10] = assay: Cell cycle arrest in human SCC-9 cells assessed as accumulation at G0/G1 phase at 46 uM incubated for 24 hrs by flow cytometry (reference value: 70.8 %); type: functional
SCC-9 [11] = assay: Cell cycle arrest in human SCC-9 cells assessed as accumulation at G0/G1 phase at 92 uM incubated for 24 hrs by flow cytometry (reference value: 70.8 %); type: functional
SCC-9 [12] = assay: Cell cycle arrest in human SCC-9 cells assessed as accumulation at S phase at 46 uM incubated for 24 hrs by flow cytometry (reference value: 14.4 %); type: functional
SCC-9 [13] = assay: Cell cycle arrest in human SCC-9 cells assessed as accumulation at S phase at 92 uM incubated for 24 hrs by flow cytometry (reference value: 14.4 %); type: functional
SCC-9 [14] = assay: Cell cycle arrest in human SCC-9 cells assessed as accumulation at G2/M phase at 46 uM incubated for 24 hrs by flow cytometry (reference value: 14.2 %); type: functional
SCC-9 [15] = assay: Cell cycle arrest in human SCC-9 cells assessed as accumulation at G2/M phase at 92 uM incubated for 24 hrs by flow cytometry (reference value: 14.2 %); type: functional
CAL-27 [16] = assay: Induction of apoptosis in human CAL-27 cells assessed as live cells at 31.5 uM incubated for 24 hrs by Annexin V-FITC/PI staining based flow cytometric analysis (reference value: 99.8 %); type: functional
Procedure, shortened: (§3)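 CAL27 cells were treated with vehicle, doxorubicin or test compounds at 10–63 μM, and apoptosis was assessed by annexin V–FITC/PI staining with flow cytometry. Cells were scored as live, early apoptotic, late apoptotic or necrotic. The vehicle was DMSO (0.01%).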

CAL-27 [17] = assay: Induction of apoptosis in human CAL-27 cells assessed as early apoptotic cells at 31.5 uM incubated for 24 hrs by Annexin V-FITC/PI staining based flow cytometric analysis (reference value: 0.1 %); type: functional; procedure, shortened: as §3
CAL-27 [18] = assay: Induction of apoptosis in human CAL-27 cells assessed as late apoptotic cells at 31.5 uM incubated for 24 hrs by Annexin V-FITC/PI staining based flow cytometric analysis (reference value: 0.1 %); type: functional; procedure, shortened: as §3
CAL-27 [19] = assay: Induction of apoptosis in human CAL-27 cells assessed as necrotic cells at 31.5 uM incubated for 24 hrs by Annexin V-FITC/PI staining based flow cytometric analysis (reference value: 0.0 %); type: functional
CAL-27 [20] = assay: Induction of apoptosis in human CAL-27 cells assessed as live cells at 63 uM incubated for 24 hrs by Annexin V-FITC/PI staining based flow cytometric analysis (reference value: 99.8 %); type: functional; procedure, shortened: as §3
CAL-27 [21] = assay: Induction of apoptosis in human CAL-27 cells assessed as early apoptotic cells at 63 uM incubated for 24 hrs by Annexin V-FITC/PI staining based flow cytometric analysis (reference value: 0.1 %); type: functional; procedure, shortened: as §3
CAL-27 [22] = assay: Induction of apoptosis in human CAL-27 cells assessed as late apoptotic cells at 63 uM incubated for 24 hrs by Annexin V-FITC/PI staining based flow cytometric analysis (reference value: 0.1 %); type: functional; procedure, shortened: as §3
CAL-27 [23] = assay: Induction of apoptosis in human CAL-27 cells assessed as necrotic cells at 63 uM incubated for 24 hrs by Annexin V-FITC/PI staining based flow cytometric analysis (reference value: 0.0 %); type: functional
SCC-9 [24] = assay: Induction of apoptosis in human SCC-9 cells assessed as live cells at 46 uM incubated for 24 hrs by Annexin V-FITC/PI staining based flow cytometric analysis (reference value: 95.7 %); type: functional
SCC-9 [25] = assay: Induction of apoptosis in human SCC-9 cells assessed as early apoptotic cells at 46 uM incubated for 24 hrs by Annexin V-FITC/PI staining based flow cytometric analysis (reference value: 2.8 %); type: functional
SCC-9 [26] = assay: Induction of apoptosis in human SCC-9 cells assessed as late apoptotic cells at 46 uM incubated for 24 hrs by Annexin V-FITC/PI staining based flow cytometric analysis (reference value: 1.4 %); type: functional
SCC-9 [27] = assay: Induction of apoptosis in human SCC-9 cells assessed as necrotic cells at 46 uM incubated for 24 hrs by Annexin V-FITC/PI staining based flow cytometric analysis (reference value: 0.1 %); type: functional
SCC-9 [28] = assay: Induction of apoptosis in human SCC-9 cells assessed as live cells at 92 uM incubated for 24 hrs by Annexin V-FITC/PI staining based flow cytometric analysis (reference value: 95.7 %); type: functional
SCC-9 [29] = assay: Induction of apoptosis in human SCC-9 cells assessed as early apoptotic cells at 92 uM incubated for 24 hrs by Annexin V-FITC/PI staining based flow cytometric analysis (reference value: 2.8 %); type: functional
SCC-9 [30] = assay: Induction of apoptosis in human SCC-9 cells assessed as late apoptotic cells at 92 uM incubated for 24 hrs by Annexin V-FITC/PI staining based flow cytometric analysis (reference value: 1.4 %); type: functional
SCC-9 [31] = assay: Induction of apoptosis in human SCC-9 cells assessed as necrotic cells at 92 uM incubated for 24 hrs by Annexin V-FITC/PI staining based flow cytometric analysis (reference value: 0.1 %); type: functional

Which results are given for `COc1c(O)c(CN2CCN(CC(=O)Nc3nc4ccc(C)cc4s3)CC2)c2c(c1O)C1O[C@H](CO)[C@@H](O)[C@H](O)C1OC2=O` (some centres undefined)?
IC50 (HCT-15): > 100 µM; IC50 (CAL-27 [1]): 63.7 µM; IC50 (SCC-9 [2]): 91.9 µM; IC50 (A549): 90.6 µM; IC50 (MCF7): 74.5 µM; IC50 [3]: > 100 µM; Activity (CAL-27 [4]): 85.4%; Activity (CAL-27 [5]): 82.1%; Activity (CAL-27 [6]): 3.7%; Activity (CAL-27 [7]): 3.2%; Activity (CAL-27 [8]): 11.5%; Activity (CAL-27 [9]): 15.3%; Activity (SCC-9 [10]): 76.9%; Activity (SCC-9 [11]): 85.7%; Activity (SCC-9 [12]): 11.3%; Activity (SCC-9 [13]): 4.9%; Activity (SCC-9 [14]): 11.7%; Activity (SCC-9 [15]): 9.4%; Activity (CAL-27 [16]): 89%; Activity (CAL-27 [17]): 8.3%; Activity (CAL-27 [18]): 2.6%; Activity (CAL-27 [19]): 0.4%; Activity (CAL-27 [20]): 81.1%; Activity (CAL-27 [21]): 11.7%; Activity (CAL-27 [22]): 4.2%; Activity (CAL-27 [23]): 3%; Activity (SCC-9 [24]): 38.2%; Activity (SCC-9 [25]): 9.4%; Activity (SCC-9 [26]): 14.7%; Activity (SCC-9 [27]): 37.6%; Activity (SCC-9 [28]): 53.5%; Activity (SCC-9 [29]): 7.5%; Activity (SCC-9 [30]): 12%; Activity (SCC-9 [31]): 27%
